This passage reports MIC and Ratio results from ChEMBL document CHEMBL4118255, “Synthesis and antibacterial evaluation of novel 11-O-aralkylcarbamoyl-3-O-descladinosylclarithromycin derivatives” (2018).

Holding throughout (type): functional
One test relates to Bacillus subtilis. Briefly: Antibacterial activity against erythromycin-susceptible Bacillus subtilis ATCC 9372 after 24 hrs by tube-dilution method. The conditions noted are these: ATCC 9372, 24 h. The method, boiled down:
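MIC by standard NCCLS broth microdilution. Reference macrolides clarithromycin and azithromycin run alongside.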

Another test has as its system Escherichia coli. Briefly: Antibacterial activity against penicillin-susceptible Escherichia coli ATCC 25922 incubated for 24 hrs by […]. The conditions noted are these: ATCC 25922, 24 h.
The test system of test [1] is Streptococcus pneumoniae. Briefly: Antibacterial activity against erythromycin-resistant Streptococcus pneumoniae A22072 harboring mefA gene after 24 hrs by […]. The conditions noted are these: A22072, 24 h.
For test [2], the system named is Staphylococcus aureus. The experiment in a line: Antibacterial activity against erythromycin-susceptible Staphylococcus aureus ATCC 25923 after 24 hrs by […]. The conditions noted are these: ATCC 25923, 24 h.
Test [3] deals with Streptococcus pneumoniae. Briefly: Potency index, ratio of clarithromycin MIC to compound MIC for erythromycin-resistant Streptococcus pneumoniae A22072 harboring mefA gene.
Test [4] relates to Streptococcus pneumoniae. Briefly: Potency index, ratio of azithromycin MIC to compound MIC for erythromycin-resistant Streptococcus pneumoniae AB11 harboring ermB and mefA gene.
Test [5] deals with Streptococcus pneumoniae. The experiment in a line: Potency index, ratio of clarithromycin MIC to compound MIC for erythromycin-resistant Streptococcus pneumoniae AB11 harboring ermB and mefA gene.
Test [6] concerns Streptococcus pyogenes. The experiment in a line: Antibacterial activity against erythromycin-susceptible Streptococcus pyogenes after 24 hrs […].
Test [7] deals with Streptococcus pneumoniae. The experiment in a line: Antibacterial activity against erythromycin-resistant Streptococcus pneumoniae B1 harboring ermB gene after 24 hrs by tube-dilution method. The conditions noted are these: B1, 24 h. The method, boiled down: (§1)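 MIC determined by the NCCLS-recommended standard broth microdilution method against erythromycin-resistant S. pneumoniae strains (A22072 mef, B1 erm, AB11 erm plus mef) and methicillin-resistant S. aureus ATCC43300.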

The subject of test [8] is Streptococcus pneumoniae. Briefly: Potency index, ratio of azithromycin MIC to compound MIC for erythromycin-resistant Streptococcus pneumoniae A22072 harboring mefA gene.
Test [9] concerns Streptococcus pyogenes. The experiment in a line: Antibacterial activity against erythromycin-resistant Streptococcus pyogenes R1 after 24 hrs by tube-dilution method. The settings on record: R1, 24 h.
The subject of another test is Pseudomonas aeruginosa. Briefly: Antibacterial activity against penicillin-susceptible Pseudomonas aeruginosa ATCC 27853 incubated for 24 hrs by […]. The settings on record: ATCC 27853, 24 h.
In test [10] the test system is Staphylococcus aureus. Briefly: Antibacterial activity against methicillin-resistant Staphylococcus aureus ATCC 43300 after 24 hrs by tube-dilution method. The conditions noted are these: ATCC 43300, 24 h. The method, boiled down:
as §1

The subject of test [11] is Streptococcus pneumoniae. The experiment in a line: Antibacterial activity against erythromycin-resistant Streptococcus pneumoniae AB11 harboring ermB and mefA genes after 24 hrs by tube-dilution method. The conditions noted are these: AB11, 24 h. The method, boiled down:
as §1

The test system of test [12] is Streptococcus pyogenes. Briefly: Potency index, ratio of azithromycin MIC to compound MIC for erythromycin-resistant Streptococcus pyogenes R1.
Test [13] relates to Streptococcus pyogenes. The experiment in a line: Potency index, ratio of clarithromycin MIC to compound MIC for erythromycin-resistant Streptococcus pyogenes R1.
For test [14], the system named is Staphylococcus aureus. Briefly: Potency index, ratio of clarithromycin MIC to compound MIC for methicillin-resistant Staphylococcus aureus ATCC 43300.
Test [15] has as its system Streptococcus pneumoniae. Briefly: Potency index, ratio of clarithromycin MIC to compound MIC for erythromycin-resistant Streptococcus pneumoniae B1 harboring ermB gene.
In test [16] the test system is Staphylococcus aureus. The experiment in a line: Potency index, ratio of azithromycin MIC to compound MIC for methicillin-resistant Staphylococcus aureus ATCC 43300.
Test [17] relates to Streptococcus pneumoniae. Briefly: Potency index, ratio of azithromycin MIC to compound MIC for erythromycin-resistant Streptococcus pneumoniae B1 harboring ermB gene.

In brackets after ≈: the same amount, converted by molar mass. Bounds are passed on as bounds.

As a reminder, the MIC is the smallest concentration in the dilution series that meets the test's criterion for growth inhibition. The low end stands for a more susceptible organism, the high end for a less susceptible organism.

For the compound `CC[C@H]1OC(=O)[C@H](C)[C@@H](OC(=O)Cc2cccnc2)[C@H](C)[C@@H](O[C@@H]2O[C@H](C)C[C@H](N(C)C)[C@H]2O)[C@](C)(OC)C[C@@H](C)C(=O)[C@H](C)[C@@H](OC(=O)NCCNC(=O)c2cc([N+](=O)[O-])cc([N+](=O)[O-])c2)[C@]1(C)O`, the MIC in the test with Bacillus subtilis came out at 1 µg/mL (≈ 1.01 µM); with Escherichia coli it was 64 µg/mL (≈ 64.7 µM); against Streptococcus pneumoniae [1], 0.5 µg/mL (≈ 0.506 µM); in the test on Staphylococcus aureus [2], 1 µg/mL (≈ 1.01 µM); against Streptococcus pyogenes [6], 0.015 µg/mL (≈ 0.0152 µM); with Streptococcus pneumoniae [7], 32 µg/mL (≈ 32.4 µM). Further, the MIC in the test with Streptococcus pyogenes [9] worked out at 128 µg/mL (≈ 129 µM); against Pseudomonas aeruginosa it was 64 µg/mL (≈ 64.7 µM); with Staphylococcus aureus [10], 64 µg/mL (≈ 64.7 µM); against Streptococcus pneumoniae [11] it was 4 µg/mL (≈ 4.04 µM). Also, the Ratio is 4 in the test on Streptococcus pneumoniae [3], 32 in the test with Streptococcus pneumoniae [4], 32 in the test on Streptococcus pneumoniae [5] and 8 in the test with Streptococcus pneumoniae [8].
On to `CC[C@H]1OC(=O)[C@H](C)[C@@H](OC(=O)Cc2cccnc2)[C@H](C)[C@@H](O[C@@H]2O[C@H](C)C[C@H](N(C)C)[C@H]2O)[C@](C)(OC)C[C@@H](C)C(=O)[C@H](C)[C@@H](OC(=O)NCCNC(=O)C#Cc2cccc3ccccc23)[C@]1(C)O`, for which the MIC with Bacillus subtilis was 2 µg/mL (≈ 2.06 µM); against Escherichia coli, more than 128 µg/mL; in the test on Streptococcus pneumoniae [1], 1 µg/mL (≈ 1.03 µM); in the test with Staphylococcus aureus [2], 4 µg/mL (≈ 4.11 µM); in the test on Streptococcus pyogenes [6], 0.125 µg/mL (≈ 0.128 µM); against Streptococcus pneumoniae [7] it was 32 µg/mL (≈ 32.9 µM). Besides, the MIC in the test with Streptococcus pyogenes [9] was 32 µg/mL (≈ 32.9 µM); with Pseudomonas aeruginosa, more than 128 µg/mL; against Staphylococcus aureus [10], 64 µg/mL (≈ 65.8 µM); against Streptococcus pneumoniae [11], 16 µg/mL (≈ 16.4 µM). In addition, the Ratio in the test on Streptococcus pyogenes [12] and in the test with Streptococcus pyogenes [13] was 4 throughout.
As for `CC[C@H]1OC(=O)[C@H](C)[C@@H](OC(=O)Cc2cccnc2)[C@H](C)[C@@H](O[C@@H]2O[C@H](C)C[C@H](N(C)C)[C@H]2O)[C@](C)(OC)C[C@@H](C)C(=O)[C@H](C)[C@@H](OC(=O)NCCNC(=O)c2ccc([N+](=O)[O-])cc2N)[C@]1(C)O`, the MIC against Bacillus subtilis stood at 1 µg/mL (≈ 1.04 µM); against Escherichia coli it was 64 µg/mL (≈ 66.7 µM); against Streptococcus pneumoniae [1] it was 0.25 µg/mL (≈ 0.261 µM); against Staphylococcus aureus [2], 1 µg/mL (≈ 1.04 µM); against Streptococcus pyogenes [6] it was 0.03 µg/mL (≈ 0.0313 µM); in the test on Streptococcus pneumoniae [7], 16 µg/mL (≈ 16.7 µM). Besides, the MIC against Streptococcus pyogenes [9] was determined as 128 µg/mL (≈ 133 µM); against Pseudomonas aeruginosa it was 64 µg/mL (≈ 66.7 µM); against Staphylococcus aureus [10], 64 µg/mL (≈ 66.7 µM); against Streptococcus pneumoniae [11], 4 µg/mL (≈ 4.17 µM). The Ratio came to 4 in the test with Staphylococcus aureus [14]; 8 in the test with Streptococcus pneumoniae [3]; 32 in the test on Streptococcus pneumoniae [4]; 32 in the test with Streptococcus pneumoniae [5]; 8 in the test on Streptococcus pneumoniae [15]; 4 in the test with Staphylococcus aureus [16]. Moreover, the values for the Ratio in the test on Streptococcus pneumoniae [8] and in the test with Streptococcus pneumoniae [17] were 16 and 8, respectively.
Turning to `CC[C@H]1OC(=O)[C@H](C)[C@@H](OC(=O)Cc2cccnc2)[C@H](C)[C@@H](O[C@@H]2O[C@H](C)C[C@H](N(C)C)[C@H]2O)[C@](C)(OC)C[C@@H](C)C(=O)[C@H](C)[C@@H](OC(=O)NCCNC(=O)c2ccc(C3CCCCC3)cc2)[C@]1(C)O`, the MIC in the test on Bacillus subtilis turned out to be 4 µg/mL (≈ 4.08 µM); against Escherichia coli, 128 µg/mL (≈ 130 µM); against Streptococcus pneumoniae [1], 1 µg/mL (≈ 1.02 µM); with Staphylococcus aureus [2], 2 µg/mL (≈ 2.04 µM); with Streptococcus pyogenes [6] it was 0.5 µg/mL (≈ 0.51 µM); against Streptococcus pneumoniae [7], 64 µg/mL (≈ 65.2 µM). The MIC turned out to be 32 µg/mL (≈ 32.6 µM) in the test with Streptococcus pyogenes [9], 128 µg/mL (≈ 130 µM) with Pseudomonas aeruginosa, 32 µg/mL (≈ 32.6 µM) against Staphylococcus aureus [10] and 32 µg/mL (≈ 32.6 µM) in the test with Streptococcus pneumoniae [11]. Further, the Ratio in the test with Streptococcus pyogenes [12] and in the test with Streptococcus pyogenes [13] was 4 throughout.
Take `CC[C@H]1OC(=O)[C@H](C)[C@@H](OC(=O)Cc2cccnc2)[C@H](C)[C@@H](O[C@@H]2O[C@H](C)C[C@H](N(C)C)[C@H]2O)[C@](C)(OC)C[C@@H](C)C(=O)[C@H](C)[C@@H](OC(=O)NCCNC(=O)c2ccc([N+](=O)[O-])cc2)[C@]1(C)O`: the MIC against Bacillus subtilis is 2 µg/mL (≈ 2.12 µM); against Escherichia coli it was 64 µg/mL (≈ 67.8 µM); in the test with Streptococcus pneumoniae [1], 0.5 µg/mL (≈ 0.53 µM); in the test on Staphylococcus aureus [2], 1 µg/mL (≈ 1.06 µM); against Streptococcus pyogenes [6], 0.03 µg/mL (≈ 0.0318 µM); in the test with Streptococcus pneumoniae [7], 32 µg/mL (≈ 33.9 µM). The MIC against Streptococcus pyogenes [9] is more than 128 µg/mL; in the test on Pseudomonas aeruginosa, 64 µg/mL (≈ 67.8 µM); against Staphylococcus aureus [10] it was 128 µg/mL (≈ 136 µM); in the test on Streptococcus pneumoniae [11] it was 8 µg/mL (≈ 8.47 µM). Further, the Ratio in the test on Streptococcus pneumoniae [3] is 4; in the test on Streptococcus pneumoniae [8] it was 8.
Turning to `CC[C@H]1OC(=O)[C@H](C)[C@@H](OC(=O)Cc2cccnc2)[C@H](C)[C@@H](O[C@@H]2O[C@H](C)C[C@H](N(C)C)[C@H]2O)[C@](C)(OC)C[C@@H](C)C(=O)[C@H](C)[C@@H](OC(=O)NCCNC(=O)/C=C/c2ccco2)[C@]1(C)O`, the MIC in the test with Bacillus subtilis stood at 8 µg/mL (≈ 8.74 µM); in the test on Escherichia coli it was 128 µg/mL (≈ 140 µM); in the test on Streptococcus pneumoniae [1] it was 1 µg/mL (≈ 1.09 µM); with Staphylococcus aureus [2], 16 µg/mL (≈ 17.5 µM); in the test with Streptococcus pyogenes [6], 0.125 µg/mL (≈ 0.137 µM); in the test on Streptococcus pneumoniae [7] it was 64 µg/mL (≈ 69.9 µM). Further, the MIC was more than 128 µg/mL against Streptococcus pyogenes [9], more than 128 µg/mL against Pseudomonas aeruginosa, 32 µg/mL (≈ 35 µM) with Staphylococcus aureus [10] and 16 µg/mL (≈ 17.5 µM) in the test with Streptococcus pneumoniae [11]. Moreover, the Ratio with Staphylococcus aureus [14] and in the test with Staphylococcus aureus [16] was 4 each time.
Take `CC[C@H]1OC(=O)[C@H](C)C(=O)[C@H](C)[C@@H](O[C@@H]2O[C@H](C)C[C@H](N(C)C)[C@H]2O)[C@](C)(OC)C[C@@H](C)C(=O)[C@H](C)[C@@H](OC(=O)NCCNC(=O)C#Cc2ccc(C)cc2)[C@]1(C)O`: the MIC in the test with Bacillus subtilis was 1 µg/mL (≈ 1.23 µM); against Escherichia coli it was more than 128 µg/mL; in the test with Streptococcus pneumoniae [1] it was 0.5 µg/mL (≈ 0.613 µM); in the test with Staphylococcus aureus [2], 8 µg/mL (≈ 9.8 µM); against Streptococcus pyogenes [6] it was 0.25 µg/mL (≈ 0.306 µM); against Streptococcus pneumoniae [7], 128 µg/mL (≈ 157 µM). Further, the MIC with Streptococcus pyogenes [9] is more than 128 µg/mL; against Pseudomonas aeruginosa, 128 µg/mL (≈ 157 µM); with Staphylococcus aureus [10], 128 µg/mL (≈ 157 µM); with Streptococcus pneumoniae [11] it was 64 µg/mL (≈ 78.4 µM). For the same compound, the Ratio stood at 4 in the test on Streptococcus pneumoniae [3] and 8 in the test with Streptococcus pneumoniae [8].
On to `CC[C@H]1OC(=O)[C@H](C)C(=O)[C@H](C)[C@@H](O[C@@H]2O[C@H](C)C[C@H](N(C)C)[C@H]2O)[C@](C)(OC)C[C@@H](C)C(=O)[C@H](C)[C@@H](OC(=O)NCCNC(=O)C#Cc2ccc(Br)cc2)[C@]1(C)O`, for which the MIC in the test with Bacillus subtilis was 1 µg/mL (≈ 1.14 µM); against Escherichia coli, 128 µg/mL (≈ 145 µM); with Streptococcus pneumoniae [1], 2 µg/mL (≈ 2.27 µM); in the test with Staphylococcus aureus [2], 8 µg/mL (≈ 9.08 µM); in the test on Streptococcus pyogenes [6], 1 µg/mL (≈ 1.14 µM); in the test on Streptococcus pneumoniae [7], 128 µg/mL (≈ 145 µM). For the same compound, the minimal inhibitory concentration (MIC) is 64 µg/mL (≈ 72.7 µM) against Streptococcus pyogenes [9], more than 128 µg/mL in the test on Pseudomonas aeruginosa, 16 µg/mL (≈ 18.2 µM) in the test on Staphylococcus aureus [10] and 32 µg/mL (≈ 36.3 µM) in the test on Streptococcus pneumoniae [11]. Moreover, the Ratio in the test on Staphylococcus aureus [14] and in the test with Staphylococcus aureus [16] was 8 in each case.
